Measurements reported in ChEMBL document CHEMBL3862007, “Synthesis and antimicrobial activity of small cationic amphipathic aminobenzamide marine natural product mimics and evaluation of relevance against clinical isolates including ESBL-CARBA producing multi-resistant bacteria” (Bioorg Med Chem, 2016).

How the values were obtained:
Staphylococcus aureus [1] = test: Antibacterial activity against Staphylococcus aureus ATCC 9144 after 48 hrs by microdilution method; type: functional; conditions: ATCC 9144, 48 h
Pseudomonas aeruginosa [2] = test: Antibacterial activity against Pseudomonas aeruginosa PAO1 DSM 19880 (ATCC 15692) after 48 hrs by microdilution method; type: functional
[3] = Hemolytic activity in human RBC after 1 hr; type: ADME, cell-based; conditions: Erythrocyte
[4] = Selectivity index, ratio of hemolytic EC50 for human RBC to MIC for Staphylococcus aureus ATCC 9144
[5] = test system: Corynebacterium glutamicum; test: Antibacterial activity against Corynebacterium glutamicum ATCC 13032 after 48 hrs by microdilution method; type: functional; conditions: ATCC 13032, 48 h
Bacillus subtilis [6] = test: Antibacterial activity against Bacillus subtilis 168 ATCC 23857 after 48 hrs by microdilution method; type: functional; conditions: subsp. subtilis str. 168 ATCC 23857, 48 h
[7] = Antibacterial activity against methicillin-resistant Staphylococcus epidermidis RP62A CCUG 31568 (ATCC 35984) after 48 hrs by microdilution method; type: functional
Method in brief: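 Broth microdilution MIC against the reference-strain panel. Compounds were supplied as HCl salts for aqueous solubility in the test medium. Precipitation in the test buffer is flagged at higher concentrations.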

Escherichia coli [8] = test: Antibacterial activity against Escherichia coli ATCC 25922 after 48 hrs by microdilution method; type: functional; conditions: ATCC 25922, 48 h
Bacillus subtilis [9] = test: Membranolytic activity in Bacillus subtilis 168 ATCC 23857 carrying pCSS962 plasmid measured every second for 30 secs by luciferase reporter assay; type: functional; conditions: subsp. subtilis str. 168 ATCC 23857
Method in brief: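 B. subtilis 168 carrying pCSS962 (luciferase-expressing) was added as a suspension already containing D-luciferin, with luminescence read in real time up to 120 s. Water served as the untreated control. Chlorhexidine was added to all samples at 30 s as a membranolytic control. Fold induction is the peak sample luminescence over the water-control maximum after chlorhexidine, from two independent experiments.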

Klebsiella pneumoniae = test: Antibacterial activity against Klebsiella pneumoniae clinical isolate after 24 hrs by microdilution method; type: functional
Enterococcus sp. = test: Antibacterial activity against Enterococcus sp. clinical isolate after 24 hrs by microdilution method; type: functional
Staphylococcus aureus [10] = test: Antibacterial activity against Staphylococcus aureus clinical isolate after 24 hrs by microdilution method; type: functional
Escherichia coli [11] = test: Antibacterial activity against Escherichia coli clinical isolate after 24 hrs by microdilution method; type: functional
Pseudomonas aeruginosa [12] = test: Antibacterial activity against Pseudomonas aeruginosa clinical isolate after 24 hrs by microdilution method; type: functional
[13] = Aqueous solubility of the compound; type: physicochemical; conditions: buffer

| SMILES | MIC (Staphylococcus aureus [1]) | MIC (Pseudomonas aeruginosa [2]) | EC50 [3] | Selectivity Index [4] | MIC [5] | MIC (Bacillus subtilis [6]) | MIC [7] | MIC (Escherichia coli [8]) | Activity (Bacillus subtilis [9]) | MIC (Klebsiella pneumoniae) | MIC (Enterococcus sp.) | MIC (Staphylococcus aureus [10]) | MIC (Escherichia coli [11]) | MIC (Pseudomonas aeruginosa [12]) | solubility [13] |
| --- | --- | --- | --- | --- | --- | --- | --- | --- | --- | --- | --- | --- | --- | --- | --- |
| CC(C)(C)c1cc(C(=O)Nc2ccc(C(=O)NCCCNC(=N)N)cc2)cc(C(C)(C)C)c1.Cl | 4 µg/mL | 16 µg/mL | 62 µg/mL | 15.5 | 2 µg/mL | 4 µg/mL | 4 µg/mL | 8 µg/mL |  |  |  |  |  |  |  |
| CC(C)(C)c1cc(C(=O)Nc2ccc(C(=O)NCCCN)cc2)cc(C(C)(C)C)c1.Cl | 8 µg/mL | 32 µg/mL | 31 µg/mL | 3.9 | 4 µg/mL | 4 µg/mL | 8 µg/mL | 8 µg/mL |  |  |  |  |  |  |  |
| CN(C(=O)c1cc(C(C)(C)C)cc(C(C)(C)C)c1)c1ccc(C(=O)NCCN)cc1 |  |  |  | 0.3 |  |  |  |  |  |  |  |  |  |  |  |
| CC(C)(C)c1cc(C(=O)Nc2cccc(C(=O)NCCCN)c2)cc(C(C)(C)C)c1.Cl | 8 µg/mL | 16 µg/mL | 32 µg/mL | 4 | 4 µg/mL | 8 µg/mL | 8 µg/mL | 16 µg/mL |  |  |  |  |  |  |  |
| CC(C)(C)c1cc(C(=O)Nc2cccc(C(=O)NCCCNC(=N)N)c2)cc(C(C)(C)C)c1.Cl | 4 µg/mL | 16 µg/mL | 59 µg/mL | 14.8 | 4 µg/mL | 4 µg/mL | 8 µg/mL | 8 µg/mL | Dose-dependent effect |  |  |  |  |  |  |
| CC(C)(C)c1cc(NC(=O)c2ccc(C(=O)NCCCN)cc2)cc(C(C)(C)C)c1.Cl | 8 µg/mL | 16 µg/mL | 28 µg/mL | 3.5 | 4 µg/mL | 8 µg/mL | 8 µg/mL | 8 µg/mL |  |  |  |  |  |  |  |
| CN(C)CCNC(=O)c1ccc(NC(=O)c2cc(C(C)(C)C)cc(C(C)(C)C)c2)cc1.Cl | 16 µg/mL | > 128 µg/mL | > 16 µg/mL | > 1 | 4 µg/mL | 8 µg/mL | 8 µg/mL | 32 µg/mL |  |  |  |  |  |  |  |
| CC(C)(C)c1cc(C(=O)Nc2ccccc2C(=O)NCCN)cc(C(C)(C)C)c1.Cl | 8 µg/mL | 64 µg/mL | 29 µg/mL | 3.6 | 4 µg/mL | 4 µg/mL | 8 µg/mL | 16 µg/mL |  | 32 µg/mL | 8 µg/mL | 8 µg/mL | 16 µg/mL | > 64 µg/mL |  |
| CN(C)CCOC(=O)c1ccc(NC(=O)c2cc(C(C)(C)C)cc(C(C)(C)C)c2)cc1.Cl | 8 µg/mL | > 128 µg/mL | 28 µg/mL | 3.5 | 4 µg/mL | 4 µg/mL | 8 µg/mL | > 128 µg/mL |  |  |  |  |  |  |  |
| CC(C)(C)c1cc(C(=O)NCc2ccc(C(=O)NCCNC(=N)N)cc2)cc(C(C)(C)C)c1.Cl | 8 µg/mL | 16 µg/mL | 52 µg/mL | 6.5 | 2 µg/mL | 8 µg/mL | 8 µg/mL | 16 µg/mL |  |  |  |  |  |  | Insoluble |
| CN(C(=O)c1cc(C(C)(C)C)cc(C(C)(C)C)c1)c1ccc(C(=O)NCCNC(=N)N)cc1.Cl | 16 µg/mL | 128 µg/mL | 243 µg/mL | 15.2 | 4 µg/mL | 16 µg/mL | 16 µg/mL | 128 µg/mL |  |  |  |  |  |  |  |
| CC(C)(C)c1cc(NC(=O)c2ccc(C(=O)NCCN)cc2)cc(C(C)(C)C)c1.Cl | 8 µg/mL | 16 µg/mL | 21 µg/mL | 2.6 | 8 µg/mL | 4 µg/mL | 8 µg/mL | 8 µg/mL |  |  |  |  |  |  |  |
| CC(C)(C)c1cc(C(=O)Nc2ccccc2C(=O)NCCCNC(=N)N)cc(C(C)(C)C)c1.Cl | 4 µg/mL | 32 µg/mL | 39 µg/mL | 9.8 | 1 µg/mL | 2 µg/mL | 2 µg/mL | 8 µg/mL |  |  |  |  |  |  |  |
| CC(C)(C)c1cc(C(=O)Nc2ccc(C(=O)NCCN)cc2)cc(C(C)(C)C)c1.Cl | 8 µg/mL | 16 µg/mL | 28 µg/mL | 3.5 | 4 µg/mL | 4 µg/mL | 8 µg/mL | 8 µg/mL |  | 16 µg/mL | 16 µg/mL | 8 µg/mL | 8 µg/mL | 16 µg/mL |  |
| CN(C(=O)c1cc(C(C)(C)C)cc(C(C)(C)C)c1)c1ccc(C(=O)NCCCN)cc1.Cl | > 128 µg/mL | > 128 µg/mL | 172 µg/mL | < 1.3 | 64 µg/mL | 128 µg/mL | > 128 µg/mL | > 128 µg/mL |  |  |  |  |  |  |  |
| CC(C)(C)c1cc(C(=O)Nc2ccc(C(=O)NCCNC(=N)N)cc2)cc(C(C)(C)C)c1.Cl | 4 µg/mL | 16 µg/mL | 38 µg/mL | 9.5 | 2 µg/mL | 4 µg/mL | 4 µg/mL | 8 µg/mL | Dose-dependent effect | 16 µg/mL | 8 µg/mL | 4 µg/mL | 8 µg/mL | > 64 µg/mL |  |
| CC(C)(C)c1cc(C(=O)Nc2cc3ccccc3cc2C(=O)NCCN)cc(C(C)(C)C)c1.Cl | 2 µg/mL | > 128 µg/mL | 23 µg/mL | 11.5 | 2 µg/mL | 4 µg/mL | 8 µg/mL | 8 µg/mL |  | 64 µg/mL | 2 µg/mL | 2 µg/mL | 8 µg/mL | > 64 µg/mL |  |
| CC(C)(C)c1cc(NC(=O)c2ccc(C(=O)NCCNC(=N)N)cc2)cc(C(C)(C)C)c1.Cl | 4 µg/mL | 16 µg/mL | 44 µg/mL | 11 | 2 µg/mL | 4 µg/mL | 4 µg/mL | 8 µg/mL |  | 16 µg/mL | 8 µg/mL | 4 µg/mL | 8 µg/mL | 8 µg/mL |  |
| CC(C)(C)c1cc(C(=O)Nc2cccc(C(=O)NCCN)c2)cc(C(C)(C)C)c1.Cl | 16 µg/mL | 16 µg/mL | 39 µg/mL | 2.4 | 8 µg/mL | 8 µg/mL | 8 µg/mL | 16 µg/mL |  |  |  |  |  |  |  |
| CC(C)(C)c1cc(C(=O)Nc2cc3ccccc3cc2C(=O)NCCNC(=N)N)cc(C(C)(C)C)c1.Cl | 2 µg/mL | 64 µg/mL | > 16 µg/mL | > 8 | 1 µg/mL | 1 µg/mL | 2 µg/mL | 16 µg/mL |  | 32 µg/mL | 8 µg/mL | 4 µg/mL | 16 µg/mL | > 64 µg/mL |  |
| CC(C)(C)c1cc(C(=O)Nc2ccccc2C(=O)NCCCN)cc(C(C)(C)C)c1.Cl | 8 µg/mL | 32 µg/mL | 23 µg/mL | 2.9 | 4 µg/mL | 4 µg/mL | 8 µg/mL | 16 µg/mL | Dose-dependent effect |  |  |  |  |  |  |
| CC(C)(C)c1cc(NC(=O)c2ccc(C(=O)NCCCNC(=N)N)cc2)cc(C(C)(C)C)c1.Cl | 4 µg/mL | 8 µg/mL | 42 µg/mL | 10.5 | 2 µg/mL | 4 µg/mL | 8 µg/mL | 8 µg/mL |  | 16 µg/mL | 8 µg/mL | 4 µg/mL | 8 µg/mL | 8 µg/mL |  |
